The text below walks through data of ChEMBL document CHEMBL4627283, “Discovery and optimization of 4-oxo-2-thioxo-thiazolidinones as NOD-like receptor (NLR) family, pyrin domain-containing protein 3 (NLRP3) inhibitors” (Bioorg Med Chem Lett, 2020).

The target in series [1] is T1, NACHT, LRR and PYD domains-containing protein 3 (Homo sapiens, UniProt Q96P20). Kind of series: Inhibition of NLRP3 inflammasome (unknown origin) activation in bone marrow derived macrophage cells assessed as effect on ATP-induced TNF-alpha secretion at 5 uM by ELISA. The gist of the method:
(§1)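 LPS-primed BMDMs given compound (5 μM), then nigericin (10 µM), ATP (2.5 mM) or MSU (150 µg/mL); TNF-α in supernatant measured by ELISA.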
Background: ELISA stands for enzyme-linked immunosorbent assay.

Series [2] concerns the target T1, NACHT, LRR and PYD domains-containing protein 3. Kind of series: Inhibition of NLRP3 inflammasome (unknown origin) activation in LPS-primed bone marrow derived macrophages assessed as inhibition of IL-1beta secretion in presence of ATP by ELISA. The essentials:
(§2)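 LPS-primed BMDMs treated with compound (5 μM) and stimulated with nigericin (10 µM), ATP (2.5 mM) or MSU (150 µg/mL), over a time course or at increasing agonist doses; secreted IL-1β by ELISA.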

Series [3] has the same target. Kind of series: Inhibition of NLRP3 inflammasome (unknown origin) activation in bone marrow derived macrophage cells assessed as effect on nigericin-induced TNF-alpha secretion at 5 uM by ELISA. The essentials:
as §1

Series [4] has the same target. Kind of series: Inhibition of NLRP3 inflammasome (unknown origin) activation in LPS-primed bone marrow derived macrophages assessed as inhibition of IL-1beta secretion at 5 uM in presence of ATP by ELISA. The settings on record: TDE = time-dependent effect. The essentials:
as §2

Series [5] shares this target. Kind of series: Inhibition of NLRP3 inflammasome (unknown origin) activation in LPS-primed bone marrow derived macrophages assessed as inhibition of IL-1beta secretion in presence of mono sodium urate by ELSIA. The essentials:
as §2

The target is the same in series [6]. Kind of series: Inhibition of NLRP3 inflammasome (unknown origin) activation in LPS-primed bone marrow derived macrophage cells assessed as effect on IL-1beta production in presence of nigericin by ELISA. The gist of the method: (§3)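 BMDMs pretreated with varied doses of compound, then LPS-primed and stimulated with nigericin; IL-1β in supernatant by ELISA, normalized to DMSO-treated control; IC50 given as mean ± SD.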

Series [7] shares this target. Kind of series: Inhibition of NLRP3 inflammasome (unknown origin) activation in LPS-primed bone marrow derived macrophages assessed as inhibition of IL-1beta secretion at 5 uM in presence of mono sodium urate by ELISA. The settings on record: TDE = time-dependent effect. The gist of the method:
as §2

Series [8] shares this target. Kind of series: Inhibition of NLRP3 inflammasome (unknown origin) activation in LPS-primed bone marrow derived macrophages assessed as inhibition of IL-1beta secretion at 5 uM in presence of nigericin by ELISA. The settings on record: TDE = time-dependent effect. The gist of the method: as §2
A short description of series [9]: Oral bioavailability in Sprague-Dawley rat administered as single dose. Format: ADME, organism-based. The settings on record: in vivo. The essentials:
(§4)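 Sprague-Dawley rats given a single intravenous or oral dose; pharmacokinetic parameters (half-life, AUC, bioavailability) derived from the plasma profile.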

Series [10] in a line: Half life in human liver microsomes in presence of NADPH. Format: ADME, Microsome. The gist of the method:
(§5)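 Stability in human and mouse liver microsomes incubated with an NADPH regenerating system; half-life (min) and hepatic clearance (mL/min/kg) determined.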

Series [11] is described as follows: AUC in po or iv qd dosed Sprague-Dawley rat. The settings on record: in vivo. Format: ADME, organism-based. The essentials: as §4
For series [12], the target named is T1, NACHT, LRR and PYD domains-containing protein 3. Kind of series: Inhibition of NLRP3 inflammasome (unknown origin) activation in bone marrow derived macrophage cells assessed as effect on mono sodium urate-induced TNF-alpha secretion at 5 uM by ELISA. The essentials: as §1
Series [13] addresses T2, Interferon-inducible protein AIM2 (Homo sapiens) (UniProt O14862).
T2 sequence (whole entry): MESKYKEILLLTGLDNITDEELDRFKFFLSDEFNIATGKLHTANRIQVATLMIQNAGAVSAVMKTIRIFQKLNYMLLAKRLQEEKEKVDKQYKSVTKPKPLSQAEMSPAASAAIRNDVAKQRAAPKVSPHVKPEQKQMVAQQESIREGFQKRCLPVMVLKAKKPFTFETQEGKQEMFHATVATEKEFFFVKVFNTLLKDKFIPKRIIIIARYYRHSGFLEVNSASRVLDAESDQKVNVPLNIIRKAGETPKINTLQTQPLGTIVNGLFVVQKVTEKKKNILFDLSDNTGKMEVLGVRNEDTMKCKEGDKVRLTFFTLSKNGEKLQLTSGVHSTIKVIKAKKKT
Kind of series: Inhibition of AIM2 inflammasome (unknown origin) activation in bone marrow derived macrophages assessed as inhibition of poly(dA:dT)-induced IL-1beta secretion at 5 uM by ELISA. The essentials:
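LPS-primed BMDMs treated with compound (5 μM), then transfected with poly(dA:dT) (0.5 µg/ml) using Lipofectamine for various times; supernatant IL-1β by ELISA.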

In series [14] the target is T1, NACHT, LRR and PYD domains-containing protein 3. Kind of series: Inhibition of NLRP3 inflammasome (unknown origin) activation in LPS-primed bone marrow derived macrophage cells at 10 uM in presence of mono sodium urate relative to control.
Series [15] in a line: Clearance in mouse liver microsomes in presence of NADPH. It counts as ADME, Microsome. The essentials: as §5
A general note: Liver microsomes are a subcellular fraction often used to study metabolism.

In series [16] the test system is Mus musculus. Kind of series: In vivo inhibition of NLRP3 inflammasome activation in mouse model of cryopyrin-associated auto-inflammatory syndrome. It counts as functional, organism-based.
Series [17] addresses T1, NACHT, LRR and PYD domains-containing protein 3. Kind of series: Inhibition of NLRP3 inflammasome (unknown origin) activation in LPS-primed bone marrow derived macrophages assessed as inhibition of IL-1beta secretion in presence of nigericin by ELISA. The gist of the method: as §3
Series [18] concerns the target NLR family CARD domain-containing protein 4 (Homo sapiens) (UniProt Q9NPP4). Kind of series: Inhibition of NLRC4 inflammasome (unknown origin) activation in bone marrow derived macrophages assessed as inhibition of Salmonella-induced IL-1beta secretion at 5 uM by ELISA. The essentials:
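LPS-primed BMDMs treated with compound (5 μM), then infected with Salmonella typhimurium for different times; supernatant IL-1β by ELISA.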

A short description of series [19]: Half life in mouse liver microsomes in presence of NADPH. It counts as ADME, Microsome. The gist of the method:
as §5

Series [20] in a line: Clearance in human liver microsomes in presence of NADPH. Format: ADME, Microsome. The gist of the method:
as §5

Series [21] is filed under the species Mus musculus. Kind of series: Reversal of NLRP3 mediated metabolic disorder in mouse model of diabetes. It counts as functional, organism-based.

The source made the active and inactive calls. No cut-off for these calls is given here.

T1 sequence (Q96P20 whole entry, the tested form may be a part): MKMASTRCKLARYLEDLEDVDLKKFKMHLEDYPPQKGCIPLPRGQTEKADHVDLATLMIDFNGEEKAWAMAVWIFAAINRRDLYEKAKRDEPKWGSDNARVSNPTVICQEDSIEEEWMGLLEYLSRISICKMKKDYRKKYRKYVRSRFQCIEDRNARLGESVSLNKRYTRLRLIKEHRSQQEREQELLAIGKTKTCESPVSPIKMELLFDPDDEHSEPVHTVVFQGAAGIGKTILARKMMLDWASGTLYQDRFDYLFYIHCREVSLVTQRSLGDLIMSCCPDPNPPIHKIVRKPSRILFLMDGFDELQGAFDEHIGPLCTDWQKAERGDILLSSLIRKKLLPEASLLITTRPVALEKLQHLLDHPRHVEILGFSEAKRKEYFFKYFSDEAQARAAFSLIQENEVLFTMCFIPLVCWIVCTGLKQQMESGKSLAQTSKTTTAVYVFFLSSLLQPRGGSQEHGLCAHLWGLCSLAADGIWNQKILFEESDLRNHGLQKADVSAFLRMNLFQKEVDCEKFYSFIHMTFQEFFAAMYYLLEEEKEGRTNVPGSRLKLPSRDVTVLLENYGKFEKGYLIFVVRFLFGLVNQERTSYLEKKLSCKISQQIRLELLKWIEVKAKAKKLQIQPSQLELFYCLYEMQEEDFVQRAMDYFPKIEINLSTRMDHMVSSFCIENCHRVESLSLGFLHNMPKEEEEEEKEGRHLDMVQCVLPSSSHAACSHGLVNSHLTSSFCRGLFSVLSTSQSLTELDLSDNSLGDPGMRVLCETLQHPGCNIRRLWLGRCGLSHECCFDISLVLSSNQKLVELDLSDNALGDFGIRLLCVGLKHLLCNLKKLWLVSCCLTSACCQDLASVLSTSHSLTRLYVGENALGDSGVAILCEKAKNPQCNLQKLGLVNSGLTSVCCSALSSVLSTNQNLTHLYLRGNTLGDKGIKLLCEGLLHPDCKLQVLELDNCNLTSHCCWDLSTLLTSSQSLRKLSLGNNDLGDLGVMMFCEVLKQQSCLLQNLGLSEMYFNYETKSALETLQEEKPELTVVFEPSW
NLR family CARD domain-containing protein 4 (Homo sapiens), sequence (Q9NPP4 whole entry, the tested form may be a part): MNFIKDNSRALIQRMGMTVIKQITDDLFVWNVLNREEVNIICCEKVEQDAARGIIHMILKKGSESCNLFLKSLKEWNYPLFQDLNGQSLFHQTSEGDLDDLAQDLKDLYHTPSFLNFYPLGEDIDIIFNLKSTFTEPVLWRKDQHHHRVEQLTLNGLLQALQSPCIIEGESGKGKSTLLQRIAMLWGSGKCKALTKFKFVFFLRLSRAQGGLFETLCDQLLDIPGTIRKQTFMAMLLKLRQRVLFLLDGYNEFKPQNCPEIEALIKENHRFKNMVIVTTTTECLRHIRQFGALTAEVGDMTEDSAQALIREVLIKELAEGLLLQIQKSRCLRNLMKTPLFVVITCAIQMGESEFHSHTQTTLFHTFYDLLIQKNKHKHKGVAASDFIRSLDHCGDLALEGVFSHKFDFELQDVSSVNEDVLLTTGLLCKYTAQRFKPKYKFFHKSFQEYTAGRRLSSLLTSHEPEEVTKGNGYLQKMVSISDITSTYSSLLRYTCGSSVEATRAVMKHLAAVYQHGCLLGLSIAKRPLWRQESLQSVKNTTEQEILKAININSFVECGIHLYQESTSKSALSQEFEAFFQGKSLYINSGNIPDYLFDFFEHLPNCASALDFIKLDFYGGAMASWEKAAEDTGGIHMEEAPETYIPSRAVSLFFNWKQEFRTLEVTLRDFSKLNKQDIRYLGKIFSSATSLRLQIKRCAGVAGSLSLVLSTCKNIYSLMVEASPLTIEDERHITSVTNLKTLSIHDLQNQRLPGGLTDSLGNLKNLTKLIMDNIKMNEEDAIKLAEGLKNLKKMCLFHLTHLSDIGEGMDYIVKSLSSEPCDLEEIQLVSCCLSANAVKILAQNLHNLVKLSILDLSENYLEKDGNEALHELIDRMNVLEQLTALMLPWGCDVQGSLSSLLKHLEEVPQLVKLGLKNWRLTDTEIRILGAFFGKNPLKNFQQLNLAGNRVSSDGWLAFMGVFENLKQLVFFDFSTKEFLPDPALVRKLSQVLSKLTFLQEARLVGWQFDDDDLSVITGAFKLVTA

The inhibition is the drop in the measured response relative to a control, in per cent. As a reminder, the IC50 is the concentration needed to halve the response being measured. By bioavailability is commonly meant the share of a dose that reaches the circulation, judged against a reference dose that is usually intravenous. Higher therefore signals good availability. Broadly, the half-life is how long it takes for the measured level to halve. Broadly, the AUC is the area under the concentration-time curve, a measure of exposure. The low end stands for less exposure, the high end for more exposure. For `O=C(O)c1ccc(/C=C2\SC(=S)N(Cc3cccc(C(F)(F)F)c3)C2=O)cc1`, the inhibition entry in [1], in [3], in series [12], in series [13] and in [18] was “inactive” in each case. Besides, the inhibition entry was “Dose-dependent effect” in [2]; “Tde” in series [4]; “Dose-dependent effect” in [5]; “Tde” in [7]; “Tde” in series [8]; 83% in [14]. In addition, in series [17], the inhibition entry is “Dose-dependent effect”. For the same molecule, the IC50 in [6] was determined as 2.4 µM. Further, the bioavailability in series [9] is 27%. In addition, the half-life in series [10] and in series [19] was > 2.42 h each time. Besides, in series [11], the exposure (AUC) amounted to 1930 ng·h/mL. Further, the CLhep predicted in series [15] is < 20.7 mL/min/kg; in series [20] it was < 4.7 mL/min/kg. The inhibition result in [16] is “Active”. Also, the outcome in [21] was Active.
